Data from ChEMBL document CHEMBL1914331, “N-O chemistry for antibiotics: discovery of N-alkyl-N-(pyridin-2-yl)hydroxylamine scaffolds as selective antibacterial agents using nitroso Diels-Alder and ene chemistry” (J Med Chem, 2011).

Experiments:
HeLa = assay: Cytotoxicity against human HeLa cells; type: cell-based
PC-3 = assay: Cytotoxicity against human PC3 cells; type: cell-based
Micrococcus luteus = assay: Antimicrobial activity against Micrococcus luteus ATCC 10240 after 24 hrs by Kirby-Bauer agar diffusion assay; type: functional
How it was run: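 Modified Kirby-Bauer well diffusion. Overnight LB cultures (18–24 h) were standardized in 0.9% saline to 0.5 McFarland and mixed into melted MHII agar at 47–50 °C, giving ~5×10³ CFU/mL. 9 mm wells received 50 µL of 2.0 mM compound in 10:1 MeOH:DMSO. Plates were incubated 24 h at 37 °C, then growth-inhibition zone diameter was measured (mm) by caliper.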

MCF7 = assay: Cytotoxicity against human MCF7 cells; type: cell-based

`Brc1ccc(N2OC3C=CC2C3)nc1` (racemic) was tested, and the Activity (HeLa) was “Non-toxic”, the Activity (PC-3) was “Non-toxic” and the “diameter of the inhibition zone (DIZ)” value (Micrococcus luteus) was “<=14 mm”. For the same compound, the Activity (MCF7) was “Non-toxic”.

In the case of `CO[C@@H]1C=C[C@@H](N(O)C(=O)Cc2ccccc2)C1` (racemic), the Activity (HeLa) is reported as “Non-toxic”, the Activity (PC-3) is reported as “Non-toxic” and the “diameter of the inhibition zone (DIZ)” value (Micrococcus luteus) is reported as “<=14 mm”. The Activity (MCF7) was “Non-toxic”.

With `Cc1cccc(N(O)[C@@H]2C=C[C@@H](OC(C)(C)C)CC2)n1` (racemic) the Activity (HeLa) was “Non-toxic”, the Activity (PC-3) was “Non-toxic” and the “diameter of the inhibition zone (DIZ)” value (Micrococcus luteus) was over 14 mm. For the same compound, the Activity (MCF7) was “Non-toxic”.

For `CCc1cccc(N=O)n1`, the Activity (HeLa) was “Non-toxic”, the Activity (PC-3) was “Non-toxic” and the “diameter of the inhibition zone (DIZ)” value (Micrococcus luteus) was “<=14 mm”. The Activity (MCF7) was “Non-toxic”.

With `CO[C@@H]1C=CCC[C@H]1N(O)C(=O)Cc1ccccc1` (relative stereo) the Activity (HeLa) was “Non-toxic”, the Activity (PC-3) was “Non-toxic” and the “diameter of the inhibition zone (DIZ)” value (Micrococcus luteus) was “<=14 mm”. For the same compound, the Activity (MCF7) was “Non-toxic”.

With `O=Nc1ccc(Cl)cn1` the Activity (HeLa) was “Non-toxic”, the Activity (PC-3) was “Non-toxic” and the “diameter of the inhibition zone (DIZ)” value (Micrococcus luteus) was “<=14 mm”. The Activity (MCF7) was “Non-toxic”.

`Cc1cccnc1N(O)[C@@H]1CC=C[C@H]1OC(C)C` (racemic) was tested, and the Activity (HeLa) was “Non-toxic”, the Activity (PC-3) was “Non-toxic” and the “diameter of the inhibition zone (DIZ)” value (Micrococcus luteus) was over 14 mm. For the same compound, the Activity (MCF7) was “Non-toxic”.

In the case of `C=C(CN(O)c1cc(C)on1)c1ccccc1`, the Activity (HeLa) is reported as “Non-toxic”, the Activity (PC-3) is reported as “Non-toxic” and the “diameter of the inhibition zone (DIZ)” value (Micrococcus luteus) is reported as over 14 mm. The Activity (MCF7) was “Non-toxic”.

With `CC(C)(C)O[C@@H]1C=C[C@@H](N(O)C(=O)Cc2ccccc2)C1` (racemic) the Activity (HeLa) was “Non-toxic”, the Activity (PC-3) was “Non-toxic” and the “diameter of the inhibition zone (DIZ)” value (Micrococcus luteus) was “<=14 mm”. The Activity (MCF7) was “Non-toxic”.

With `CC(C)(C)OC1C=C[C@@H](N(O)c2ccc(Br)cn2)C1` (mixture of isomers) the Activity (HeLa) was “Non-toxic”, the Activity (PC-3) was “Non-toxic” and the “diameter of the inhibition zone (DIZ)” value (Micrococcus luteus) was over 14 mm. For the same compound, the Activity (MCF7) was “Non-toxic”.

`O[C@@H]1C=CCC[C@H]1N(O)c1ccc(Br)cn1` (racemic) was tested, and the Activity (HeLa) was “Non-toxic”, the Activity (PC-3) was “Non-toxic” and the “diameter of the inhibition zone (DIZ)” value (Micrococcus luteus) was over 14 mm. For the same compound, the Activity (MCF7) was “Non-toxic”.

With `O=C(c1ccccc1)N1OC2C=CC21` (racemic) the Activity (HeLa) was “Non-toxic”, the Activity (PC-3) was “Non-toxic” and the “diameter of the inhibition zone (DIZ)” value (Micrococcus luteus) was “<=14 mm”. The Activity (MCF7) was “Non-toxic”.

`Cc1cccnc1N=O` was tested, and the Activity (HeLa) was “Non-toxic”, the Activity (PC-3) was “Non-toxic” and the “diameter of the inhibition zone (DIZ)” value (Micrococcus luteus) was “<=14 mm”. The Activity (MCF7) was “Non-toxic”.

For `COC1C=C[C@@H](N(O)c2ccc(Br)cn2)C1` (mixture of isomers), the Activity (HeLa) was “Non-toxic”, the Activity (PC-3) was “Non-toxic” and the “diameter of the inhibition zone (DIZ)” value (Micrococcus luteus) was over 14 mm. The Activity (MCF7) was “Non-toxic”.

`CC(C)(C)O[C@@H]1C=CC[C@H]1N(O)c1ccc(Cl)cn1` was tested, and the Activity (HeLa) was “Non-toxic”, the Activity (PC-3) was “Non-toxic” and the “diameter of the inhibition zone (DIZ)” value (Micrococcus luteus) was over 14 mm. For the same compound, the Activity (MCF7) was “Non-toxic”.

`C=C(C)C(C)N(O)C(=O)[C@H](C)NC(=O)OC(C)(C)C` (mixture of isomers) was tested, and the Activity (HeLa) was “Non-toxic”, the Activity (PC-3) was “Non-toxic” and the “diameter of the inhibition zone (DIZ)” value (Micrococcus luteus) was “<=14 mm”. The Activity (MCF7) was “Non-toxic”.

With `Cc1cccc(N(O)[C@@H]2C=CC(OC(C)C)C2)n1` (mixture of isomers) the Activity (HeLa) was “Non-toxic”, the Activity (PC-3) was “Non-toxic” and the “diameter of the inhibition zone (DIZ)” value (Micrococcus luteus) was over 14 mm. For the same compound, the Activity (MCF7) was “Non-toxic”.

With `CCCCCCN(OCc1ccc(OC)cc1)c1ccccn1` the Activity (HeLa) was “Non-toxic”, the Activity (PC-3) was “Non-toxic” and the “diameter of the inhibition zone (DIZ)” value (Micrococcus luteus) was “<=14 mm”. The Activity (MCF7) was “Non-toxic”.

For `O=Nc1ccc(I)cn1`, the Activity (HeLa) was “Non-toxic”, the Activity (PC-3) was “Non-toxic” and the “diameter of the inhibition zone (DIZ)” value (Micrococcus luteus) was “<=14 mm”. The Activity (MCF7) was “Non-toxic”.

In the case of `Cc1cccc(N(O)[C@@H]2CCC=C[C@H]2OC(C)(C)C)n1` (racemic), the Activity (HeLa) is reported as “Non-toxic”, the Activity (PC-3) is reported as “Non-toxic” and the “diameter of the inhibition zone (DIZ)” value (Micrococcus luteus) is reported as over 14 mm. The Activity (MCF7) was “Non-toxic”.
